Reference: ChEMBL document CHEMBL1149092, “Studies on pyrrolopyrimidines as selective inhibitors of multidrug-resistance-associated protein in multidrug resistance” (J Med Chem, 2004)

Tests used:
[1] = molecular target: Multidrug resistance-associated protein 1 (Homo sapiens, UniProt P33527); assay: Inhibitory activity against human transporter MRP1 (Multidrug resistance associated protein 1) expressed in COR.L23/R cell line
Summary of the method: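 Tritiated daunomycin (0.3 μCi/mL) accumulation in COR.L23/R cells (MRP-expressing human NSCLC MDR subline), seeded 48 h before the assay. Cells were washed and cell-associated radioactivity measured. 100% accumulation was set with 100 μM verapamil.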

[2] = molecular target: ATP-dependent translocase ABCB1 (Mus musculus, UniProt P06795); assay: Inhibitory activity against mouse transporter Pgp (P-glycoprotein) expressed in EMT6/AR1.0 cell line
Summary of the method: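 Accumulation protocol run as for MRP1, but in the Pgp-expressing murine mammary carcinoma EMT6/AR1.0 subline. IC50 is the mean of at least three experiments.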

[3] = (§1) Area under curve when injected intravenously in BALB/C mice at a dose of 20 mg/kg; format: ADME, organism-based; design: dose 20 mg/kg, route intravenous; details: BALB/C, mouse, in vivo, iv
Summary of the method: (§2)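 Female Balb/c mice, three to four per time point, were dosed iv, ip or po at 20–50 mg/kg. Blood was taken by cardiac puncture under anesthesia from 0.03 to 24 h. Plasma was methanol-extracted and analysed by HPLC. AUC (linear/log trapezoidal) and t1/2 were derived by noncompartmental analysis.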

[4] = (§3) Half life in BALB/C mice at the dose of 20 mg/kg by i.v. administration; format: ADME, organism-based; design: dose 20 mg/kg, route intravenous; details: mouse, in vivo, iv; summary of the method: as §2
Cytochrome P450 3A4 = Cytochrome P450 3A4 (Homo sapiens, UniProt P08684); assay: Inhibitory concentration to inhibit MRP1 in CYP 3A4 assay
[5] = (§4) Maximal plasma concentration in BALB/C mice after 20 mg/kg intravenous dose; format: ADME, organism-based; design: dose 20 mg/kg, route intravenous; details: BALB/C, mouse, plasma; summary of the method: as §2
[6] = Maximal plasma concentration in BALB/C mice after 20 mg/kg intraperitoneal dose; format: ADME, organism-based; design: dose 20 mg/kg, route intraperitoneal; details: mouse, ip; summary of the method: as §2
[7] = Maximal plasma concentration in BALB/C mice after 50 mg/kg oral dose; format: ADME, organism-based; design: dose 50 mg/kg, route oral; details: mouse; summary of the method: as §2
[8] = Area under curve when injected intraperitoneally in BALB/C mice at a dose of 20 mg/kg; format: ADME, organism-based; design: dose 20 mg/kg, route intraperitoneal; details: mouse, in vivo, ip; summary of the method: as §2
[9] = Bioavailability in mouse (BALB/C) (dose 50 mg/kg p.o.); details: in vivo, po
[10] = Half life in BALB/C mice at the dose of 50 mg/kg by p.o. administration; details: mouse, in vivo, po
[11] = Area under curve when injected perorally in BALB/C mice at a dose of 50 mg/kg; format: ADME, organism-based; design: dose 50 mg/kg, route oral; details: mouse, in vivo, po; summary of the method: as §2
[12] = Bioavailability in mouse (BALB/C) (dose 20 mg/kg i.p.); details: in vivo, ip
[13] = Half life in BALB/C mice at the dose of 20 mg/kg by i.p. administration; format: ADME, organism-based; design: dose 20 mg/kg, route intraperitoneal; details: mouse, in vivo, ip; summary of the method: as §2
Mus musculus [14] = assay: as §1; format: ADME, organism-based; design: dose 20 mg/kg, route intravenous; details: in vivo, iv; summary of the method: as §2
Mus musculus [15] = assay: as §3; format: ADME, organism-based; design: dose 20 mg/kg, route intravenous; details: in vivo, iv; summary of the method: as §2
Mus musculus [16] = assay: as §4; format: ADME, organism-based; design: dose 20 mg/kg, route intravenous; details: in vivo; summary of the method: as §2
[17] = Half life in BALB/C mice at the dose of 50 mg/kg by p.o. administration; format: ADME, organism-based; design: dose 50 mg/kg, route oral; details: mouse, in vivo, po; summary of the method: as §2
[18] = Half life in BALB/C mice at the dose of 50 mg/kg by i.p. administration; format: ADME, organism-based; design: dose 50 mg/kg, route intraperitoneal; details: mouse, in vivo, ip; summary of the method: as §2

Sequence of Cytochrome P450 3A4 (P08684 whole entry): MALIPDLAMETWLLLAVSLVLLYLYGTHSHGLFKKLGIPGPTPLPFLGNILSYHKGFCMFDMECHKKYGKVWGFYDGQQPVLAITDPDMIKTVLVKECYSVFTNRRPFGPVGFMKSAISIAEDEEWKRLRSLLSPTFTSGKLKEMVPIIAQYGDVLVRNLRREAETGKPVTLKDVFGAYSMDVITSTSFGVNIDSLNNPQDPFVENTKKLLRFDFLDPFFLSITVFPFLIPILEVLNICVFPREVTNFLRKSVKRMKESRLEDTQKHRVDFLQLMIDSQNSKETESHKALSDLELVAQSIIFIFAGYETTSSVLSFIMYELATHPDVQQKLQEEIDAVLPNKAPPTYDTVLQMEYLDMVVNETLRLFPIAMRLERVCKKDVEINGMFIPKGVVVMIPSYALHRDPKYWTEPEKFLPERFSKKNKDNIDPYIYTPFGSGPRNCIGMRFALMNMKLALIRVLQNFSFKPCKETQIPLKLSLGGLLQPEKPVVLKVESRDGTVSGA
Sequence of Multidrug resistance-associated protein 1 (P33527 whole entry): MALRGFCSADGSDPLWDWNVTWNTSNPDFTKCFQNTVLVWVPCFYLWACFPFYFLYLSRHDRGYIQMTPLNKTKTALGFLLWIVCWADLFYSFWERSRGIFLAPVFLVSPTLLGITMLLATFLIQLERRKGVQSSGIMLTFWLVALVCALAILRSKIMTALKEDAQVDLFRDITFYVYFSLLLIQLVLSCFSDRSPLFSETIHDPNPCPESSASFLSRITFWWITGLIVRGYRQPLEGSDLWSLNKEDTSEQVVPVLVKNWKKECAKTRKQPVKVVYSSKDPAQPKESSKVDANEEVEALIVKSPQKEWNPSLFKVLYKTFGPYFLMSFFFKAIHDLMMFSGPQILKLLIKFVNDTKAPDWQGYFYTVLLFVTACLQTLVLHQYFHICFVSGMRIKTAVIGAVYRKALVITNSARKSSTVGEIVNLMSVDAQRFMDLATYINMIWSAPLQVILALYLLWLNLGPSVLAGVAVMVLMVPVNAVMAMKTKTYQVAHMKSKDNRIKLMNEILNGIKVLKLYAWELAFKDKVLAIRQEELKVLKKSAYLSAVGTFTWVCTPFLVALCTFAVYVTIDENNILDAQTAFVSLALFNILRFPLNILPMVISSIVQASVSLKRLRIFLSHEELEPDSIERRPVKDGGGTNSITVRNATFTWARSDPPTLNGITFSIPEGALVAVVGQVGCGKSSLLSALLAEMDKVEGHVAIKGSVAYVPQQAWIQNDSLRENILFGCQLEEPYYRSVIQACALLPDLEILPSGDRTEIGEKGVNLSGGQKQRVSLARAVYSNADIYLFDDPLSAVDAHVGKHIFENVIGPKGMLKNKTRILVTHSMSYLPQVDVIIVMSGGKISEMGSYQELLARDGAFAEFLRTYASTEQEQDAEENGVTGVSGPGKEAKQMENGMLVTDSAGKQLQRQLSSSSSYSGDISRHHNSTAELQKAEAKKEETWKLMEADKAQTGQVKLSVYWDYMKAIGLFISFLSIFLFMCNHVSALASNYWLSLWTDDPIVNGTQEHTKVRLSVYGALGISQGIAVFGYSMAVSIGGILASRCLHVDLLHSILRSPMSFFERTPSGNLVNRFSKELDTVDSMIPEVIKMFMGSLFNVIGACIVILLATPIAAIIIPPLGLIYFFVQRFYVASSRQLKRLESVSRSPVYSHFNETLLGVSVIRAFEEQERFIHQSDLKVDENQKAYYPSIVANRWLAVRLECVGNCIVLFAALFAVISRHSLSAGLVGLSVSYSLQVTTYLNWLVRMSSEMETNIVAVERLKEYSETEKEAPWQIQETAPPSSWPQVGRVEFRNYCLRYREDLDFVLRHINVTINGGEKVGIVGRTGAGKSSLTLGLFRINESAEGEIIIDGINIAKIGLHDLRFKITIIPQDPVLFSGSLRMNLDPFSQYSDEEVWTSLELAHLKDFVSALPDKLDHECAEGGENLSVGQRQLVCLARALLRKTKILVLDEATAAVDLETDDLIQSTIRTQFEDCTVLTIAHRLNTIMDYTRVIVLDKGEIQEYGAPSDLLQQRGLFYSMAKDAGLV
Sequence of ATP-dependent translocase ABCB1 (P06795 whole entry): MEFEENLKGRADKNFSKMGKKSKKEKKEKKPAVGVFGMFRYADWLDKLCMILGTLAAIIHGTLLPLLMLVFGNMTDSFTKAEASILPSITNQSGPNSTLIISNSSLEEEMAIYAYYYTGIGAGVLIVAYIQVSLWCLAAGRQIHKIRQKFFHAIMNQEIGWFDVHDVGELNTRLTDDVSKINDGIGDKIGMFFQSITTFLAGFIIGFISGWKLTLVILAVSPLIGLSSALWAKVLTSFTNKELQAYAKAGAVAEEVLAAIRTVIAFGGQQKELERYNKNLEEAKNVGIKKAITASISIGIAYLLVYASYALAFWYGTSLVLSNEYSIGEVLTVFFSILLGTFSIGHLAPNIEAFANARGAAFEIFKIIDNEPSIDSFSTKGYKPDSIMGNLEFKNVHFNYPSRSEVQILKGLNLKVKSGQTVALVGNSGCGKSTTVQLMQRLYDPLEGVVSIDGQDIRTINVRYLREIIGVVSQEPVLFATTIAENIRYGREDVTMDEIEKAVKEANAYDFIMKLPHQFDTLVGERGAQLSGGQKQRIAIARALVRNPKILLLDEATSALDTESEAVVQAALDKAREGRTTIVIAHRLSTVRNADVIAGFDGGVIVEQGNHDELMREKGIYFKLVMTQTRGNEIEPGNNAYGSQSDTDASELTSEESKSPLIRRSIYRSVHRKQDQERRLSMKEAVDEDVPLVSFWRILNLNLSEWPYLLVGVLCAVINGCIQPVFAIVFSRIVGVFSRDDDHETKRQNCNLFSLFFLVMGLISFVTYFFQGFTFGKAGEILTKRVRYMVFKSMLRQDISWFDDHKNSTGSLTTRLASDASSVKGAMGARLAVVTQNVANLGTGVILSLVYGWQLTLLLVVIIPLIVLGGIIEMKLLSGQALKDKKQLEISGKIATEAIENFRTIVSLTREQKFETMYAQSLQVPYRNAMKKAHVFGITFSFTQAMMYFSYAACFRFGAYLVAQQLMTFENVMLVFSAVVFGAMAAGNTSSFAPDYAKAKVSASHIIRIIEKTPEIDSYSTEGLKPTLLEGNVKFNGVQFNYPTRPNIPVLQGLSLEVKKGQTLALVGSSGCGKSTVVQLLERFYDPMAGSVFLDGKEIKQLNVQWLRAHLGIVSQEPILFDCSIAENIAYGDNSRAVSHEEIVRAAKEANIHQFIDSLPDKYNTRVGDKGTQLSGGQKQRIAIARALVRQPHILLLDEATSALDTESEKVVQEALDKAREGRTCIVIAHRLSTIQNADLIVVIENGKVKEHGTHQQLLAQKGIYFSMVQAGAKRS

Row | Compound | IC50 [1] [nM] | IC50 [2] [µM] | other results
1 | COc1cccc(CCN2CCN(c3ncnc4c(C#N)c5n(c34)CCCC5)CC2)c1 | 2300 | 16.2 | –
2 | O=C(NCc1ccccn1)c1c2n(c3c(N4CCN(CCc5ccc(F)c(F)c5)CC4)ncnc13)CCCC2 | 61 | 3.4 | AUC [3]: 7380 ng·h/mL; half-life ([4]; BALB/C): 150 min; IC50 (Cytochrome P450 3A4): 30.1 µM; Cmax [5]: 11.4 µM
3 | COc1ccc(CCN2CCN(c3ncnc4c(C#N)c5n(c34)CCCC5)CC2)cc1 | > 50000 | – | –
4 | NC(=O)c1c2n(c3c(N4CCN(CCc5ccc(F)c(F)c5)CC4)ncnc13)CCCC2 | 138 | > 50 | Cmax [6]: 4.43 µM; AUC [3]: 25000 ng·h/mL; half-life [4]: 88.2 min; Cmax [7]: 8.37 µM; IC50 (Cytochrome P450 3A4): 45.8 µM; AUC [8]: 13100 ng·h/mL; Cmax [5]: 28 µM; bioavailability [9]: 71.6%; half-life [10]: 412 min; AUC [11]: 44900 ng·h/mL; bioavailability [12]: 52%; half-life [13]: 381 min
5 | N#Cc1c2n(c3c(N4CCN(CCc5ccc(F)c(F)c5)CC4)nc(-c4ccncc4)nc13)CCCC2 | 105 | 1.31 | –
6 | N#Cc1c2n(c3c(N4CCN(CCCc5ccccc5)CC4)ncnc13)CCCC2 | 7350 | 13 | –
7 | N#Cc1c2n(c3c(N4CCN(CCc5ccc(F)c(F)c5)CC4)ncnc13)CCCC2 | 229 | 10.5 | –
8 | Cc1nc(-c2c3n(c4c(N5CCN(CCc6ccccc6)CC5)ncnc24)CCCC3)sc1C | 533 | 6 | –
9 | N#Cc1c2n(c3c(N4CCN(CCc5ccccc5[N+](=O)[O-])CC4)ncnc13)CCCC2 | 1410 | > 50 | –
10 | COc1cccc(CNC(=O)c2c3n(c4c(N5CCN(CCc6ccc(F)c(F)c6)CC5)ncnc24)CCCC3)c1OC | 43 | 3.7 | AUC (Mus musculus [14]): 12 µg·h/mL; T1/2 (Mus musculus [15]): 48 min; IC50 (Cytochrome P450 3A4): 2.44 µM; Cmax (Mus musculus [16]): 4 µM
11 | N#Cc1c2n(c3c(N4CCN(CCc5ccc([N+](=O)[O-])cc5)CC4)ncnc13)CCCC2 | 523 | 12.9 | –
12 | N#Cc1c2n(c3c(N4CCN(CCc5cccc([N+](=O)[O-])c5)CC4)ncnc13)CCCC2 | 410 | 9.67 | –
13 | CCC(=O)c1c2n(c3c(N4CCN(CCc5ccccc5)CC4)ncnc13)CCCC2 | 2800 | > 50 | –
14 | N#Cc1c2n(c3c(N4CCN(CCc5ccccc5)CC4)nc(-c4ccccc4)nc13)CCCC2 | 715 | 5 | –
15 | N#Cc1c2n(c3c(N4CCN(CCc5ccccc5Cl)CC4)ncnc13)CCCC2 | 955 | 10.6 | –
16 | N#Cc1c2n(c3c(NS(=O)(=O)Cc4ccccc4)ncnc13)CCCC2 | 20900 | 5.4 | –
17 | CN(CCc1ccccc1)c1ncnc2c(C#N)c3n(c12)CCCC3 | 9000 | 33 | –
18 | Cc1ccccc1-c1nc(N2CCN(CCc3ccc(F)c(F)c3)CC2)c2c(n1)c(C#N)c1n2CCCC1 | 620 | 18 | –

Row | Compound | IC50 [1] [nM] | IC50 [2] [µM] | other results
19 | N#Cc1c2n(c3c(N4CCN(CCc5ccccc5)CC4)nc(I)nc13)CCCC2 | 887 | 13 | –
20 | N#Cc1c2n(c3c(N4CCN(CC(=O)c5ccccc5)CC4)ncnc13)CCCC2 | 1850 | 23 | –
21 | N#Cc1c2n(c3c(NCCN4CCc5ccccc5C4)ncnc13)CCCC2 | 6350 | > 50 | –
22 | N#Cc1c2n(c3c(N4CCN(CCc5c[nH]c6ccccc56)CC4)ncnc13)CCCC2 | 600 | 5.82 | –
23 | N#Cc1c2n(c3c(N4CCN(CCc5cccc(Cl)c5)CC4)ncnc13)CCCC2 | 920 | 17.9 | –
24 | N#Cc1c2n(c3c(N4CCN(CCc5ccccc5)CC4)ncnc13)CCCC2 | 690 | 9.63 | –
25 | O=C(Nc1cccnc1)c1c2n(c3c(N4CCN(CCc5ccc(F)c(F)c5)CC4)ncnc13)CCCC2 | – | 4.95 | half-life [17]: 225 min; AUC [3]: 40600 ng·h/mL; half-life [4]: 403 min; Cmax [7]: 14.3 µM; Cmax [5]: 24.5 µM; bioavailability [9]: 55.5%; AUC [11]: 56400 ng·h/mL; half-life [18]: 269 min; bioavailability [12]: 45.6%
26 | COC(=O)c1c2n(c3c(N4CCN(CCc5ccccc5)CC4)ncnc13)CCCC2 | 910 | 16.5 | –
27 | N#Cc1c2n(c3c(SCc4ccc(Cl)cc4)ncnc13)CCCCC2 | 3900 | – | –
28 | O=C(c1ccccc1)c1c2n(c3c(N4CCN(CCc5ccccc5)CC4)ncnc13)CCCC2 | 1370 | 10.7 | –
29 | c1ccc(CCN2CCN(c3ncnc4c(-c5ncccn5)c5n(c34)CCCC5)CC2)cc1 | 675 | > 50 | –
30 | N#Cc1c2n(c3c(N4CCN(CCc5ccc(Cl)cc5)CC4)ncnc13)CCCC2 | 399 | 9.2 | –
31 | N#Cc1c2n(c3c(NCCc4ccccc4)ncnc13)CCCC2 | 6300 | 16 | –
32 | N#Cc1c2n(c3c(N4CCN(CCc5ccc(F)c(F)c5)CC4)nc(-c4cccnc4)nc13)CCCC2 | 218 | – | –
33 | CC(=O)Nc1ccc(-c2nc(N3CCN(CCc4ccccc4)CC3)c3c(n2)c(C#N)c2n3CCCC2)cc1 | 570 | 23.7 | –
34 | Cc1nc(-c2c3n(c4c(N5CCN(CCc6ccccc6)CC5)ncnc24)CCCC3)no1 | 650 | 3.7 | –
35 | N#Cc1c2n(c3c(N4CCN(S(=O)(=O)Cc5ccccc5)CC4)ncnc13)CCCC2 | 6650 | 14 | –
36 | CCNC(=O)c1c2n(c3c(N4CCN(CCc5ccc(F)c(F)c5)CC4)ncnc13)CCCC2 | – | 4.79 | Cmax [6]: 7.34 µM; half-life [17]: 474 min; AUC [3]: 16900 ng·h/mL; half-life [4]: 138 min; Cmax [7]: 5.73 µM; AUC [8]: 14600 ng·h/mL; Cmax [5]: 18.3 µM; bioavailability [9]: 50%; AUC [11]: 21100 ng·h/mL; bioavailability [12]: 85%; half-life [13]: 110 min
